One block for each compound: values may come before it.
Key:
Rattus norvegicus [1] = test: Biodistribution of I-125 labeled compound in rat blood, 1 hr after intravenous injection. value expressed in average % dose per organ; format: ADME, organism-based; settings: in vivo
Rattus norvegicus [2] = test: Biodistribution of I-125 labeled compound in rat blood, 2 min after intravenous injection. value expressed in average % dose per organ; format: ADME, organism-based; settings: in vivo
Rattus norvegicus [3] = test: Biodistribution of I-125 labeled compound in rat brain, 1 hr after intravenous injection. value expressed in average % dose per organ; format: ADME, organism-based; settings: in vivo
Rattus norvegicus [4] = test: Biodistribution of I-125 labeled compound in rat brain to blood ratio, 2 min after intravenous injection. value expressed in % dose per gram ratio; format: ADME, organism-based
Summary of the method: (§1)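 Rats given I-125 diamine iv; tissue activity at 2 min or 1 h compared with diluted injected-dose aliquots. % dose per gram approximated as % dose per organ divided by mean organ weight (brain 1.65 g; blood 18 g). Ratio taken from the per-gram values.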

Rattus norvegicus [5] = test: Biodistribution of I-125 labeled compound in rat liver, 1 hr after intravenous injection. value expressed in average % dose per organ; format: ADME, organism-based; settings: in vivo
Rattus norvegicus [6] = test: Biodistribution of I-125 labeled compound in rat liver, 2 min after intravenous injection. value expressed in average % dose per organ; format: ADME, organism-based; settings: in vivo
Rattus norvegicus [7] = test: Biodistribution of I-125 labeled compound in rat lungs, 1 hr after intravenous injection. value expressed in average % dose per organ; format: ADME, organism-based, Lung; settings: in vivo
Rattus norvegicus [8] = test: Biodistribution of I-125 labeled compound in rat thyroid, 2 min after intravenous injection. value expressed in average % dose per organ; format: ADME, organism-based, Thyroid gland; settings: in vivo
Rattus norvegicus [9] = test: Biodistribution of I-125 labeled compound in rat brain, 2 min after intravenous injection. value expressed in average % dose per organ; format: ADME, organism-based; settings: in vivo
Rattus norvegicus [10] = test: Biodistribution of I-125 labeled compound in rat heart, 1 hr after intravenous injection. value expressed in average % dose per organ; format: ADME, organism-based; settings: in vivo
Rattus norvegicus [11] = species on record: Rattus norvegicus; test: Distribution coefficient at pH 7.0 in rat; format: ADME, organism-based
Summary of the method: (§2)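 Octanol/buffer partition: I-125 labeled diamine mixed with 3 g each of 1-octanol and 0.1 M phosphate buffer at pH 7.0 or 7.4, vortexed 3× 1 min, centrifuged 5 min. Two 0.5 g samples of each layer counted. Value is cpm/g octanol over cpm/g buffer, usually repeated three times.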

Rattus norvegicus [12] = species on record: Rattus norvegicus; test: Distribution coefficient at pH 7.4 in rat; format: ADME, organism-based; summary of the method: as §2
Rattus norvegicus [13] = test: Biodistribution of I-125 labeled compound in rat thyroid, 1 hr after intravenous injection. value expressed in average % dose per organ; format: ADME, organism-based, Thyroid gland; settings: in vivo
[14] = The protein binding ability of compound was expressed in Percent free; format: ADME; settings: read-out: % free
Summary of the method: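 Binding to pooled human serum was measured by equilibrium dialysis. 0.4 mL serum and 0.4 mL 0.15 M phosphate buffer, pH 7.4, were separated by a membrane, and 0.025 μCi radiolabeled diamine was added on the buffer side. Cells were rotated at 37 °C for 18 h, and aliquots from both sides were weighed and counted. % free = buffer/serum radioactivity concentration ratio × 100. The membrane was also counted.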

Rattus norvegicus [15] = test: Biodistribution of I-125 labeled compound in rat lungs, 2 min after intravenous injection. value expressed in average % dose per organ; format: ADME, organism-based, Lung; settings: in vivo
Rattus norvegicus [16] = test: Biodistribution of I-125 labeled compound in rat muscle, 1 hr after intravenous injection. value expressed in average % dose per organ; format: ADME, organism-based, Muscle tissue; settings: in vivo
Rattus norvegicus [17] = test: Biodistribution of I-125 labeled compound in rat muscle, 2 min after intravenous injection. value expressed in average % dose per organ; format: ADME, organism-based, Muscle tissue; settings: in vivo
Rattus norvegicus [18] = test: Biodistribution of I-125 labeled compound in rat heart, 2 min after intravenous injection. value expressed in average % dose per organ; format: ADME, organism-based; settings: in vivo
Rattus norvegicus [19] = test: Biodistribution of I-125 labeled compound in rat brain to blood ratio, 1 hr after intravenous injection. value expressed in % dose per gram ratio; format: ADME, organism-based; summary of the method: as §1
Rattus norvegicus [20] = test: Biodistribution of I-125 labeled compound in rat blood, 1 hr after intravenous injection. value expressed in average % dose per organ; value may range from 1.64 to 1.91; format: ADME, organism-based; settings: in vivo
Rattus norvegicus [21] = test: Biodistribution of I-125 labeled compound in rat blood, 2 min after intravenous injection. value expressed in average % dose per organ; value may range from 3.95 to 6.09; format: ADME, organism-based; settings: in vivo
Rattus norvegicus [22] = test: Biodistribution of I-125 labeled compound in rat heart, 2 min after intravenous injection. value expressed in average % dose per organ; value may range from 2.13 to 2.96; format: ADME, organism-based; settings: in vivo
Rattus norvegicus [23] = test: Biodistribution of I-125 labeled compound in rat liver, 1 hr after intravenous injection. value expressed in average % dose per organ; value may range from 11.0 to 13.4; format: ADME, organism-based; settings: in vivo
Rattus norvegicus [24] = test: Biodistribution of I-125 labeled compound in rat brain, 1 hr after intravenous injection. value expressed in average % dose per organ; value may range from 0.95 to 1.00; format: ADME, organism-based; settings: in vivo
Rattus norvegicus [25] = test: Biodistribution of I-125 labeled compound in rat liver, 2 min after intravenous injection. value expressed in average % dose per organ; value may range from 12.3 to 15.0; format: ADME, organism-based; settings: in vivo
Rattus norvegicus [26] = test: Biodistribution of I-125 labeled compound in rat thyroid, 1 hr after intravenous injection. value expressed in average% dose per organ; value may range from 0.19 to 0.25; format: ADME, organism-based, Thyroid gland; settings: in vivo
Rattus norvegicus [27] = test: Biodistribution of I-125 labeled compound in rat thyroid, 2 min after intravenous injection. value expressed in average % dose per organ; value may range from 0.13 to 0.19; format: ADME, organism-based, Thyroid gland; settings: in vivo
Rattus norvegicus [28] = test: Biodistribution of I-125 labeled compound in rat brain, 2 min after intravenous injection. value expressed in average% dose per organ; value may range from 0.85 to 1.01; format: ADME, organism-based; settings: in vivo
Rattus norvegicus [29] = test: Biodistribution of I-125 labeled compound in rat heart, 1 hr after intravenous injection. value expressed in average % dose per organ; value may range from 2.29 to 2.35; format: ADME, organism-based; settings: in vivo
Rattus norvegicus [30] = test: Biodistribution of I-125 labeled compound in rat […] ratio, 1 hr after intravenous injection. value expressed in % dose per gram ratio; format: ADME, organism-based; settings: in vivo
Rattus norvegicus [31] = test: Biodistribution of I-125 labeled compound in rat lungs, 1 hr after intravenous injection. value expressed in average % dose per organ; value may range from 15.1 to 17.1; format: ADME, organism-based, Lung; settings: in vivo
Rattus norvegicus [32] = test: Biodistribution of I-125 labeled compound in rat lungs, 2 min after intravenous injection. value expressed in average % dose per organ; value may range from 31.6 to 34.0; format: ADME, organism-based, Lung; settings: in vivo
Rattus norvegicus [33] = test: Biodistribution of I-125 labeled compound in rat muscle, 1 hr after intravenous injection. value expressed in average % dose per organ; value may range from 11.0 to 15. 8; format: ADME, organism-based, Muscle tissue; settings: in vivo
Rattus norvegicus [34] = test: Biodistribution of I-125 labeled compound in rat muscle, 2 min after intravenous injection. value expressed in average % dose per organ; value may range from 5.95 to 6.51; format: ADME, organism-based, Muscle tissue; settings: in vivo

- Average dose per organ (Rattus norvegicus [1]): 2.79%
- Average dose per organ (Rattus norvegicus [2]): 4.16%
- Average dose per organ (Rattus norvegicus [3]): 1.67%
- Ratio (Rattus norvegicus [4]): 4.31%
- Average dose per organ (Rattus norvegicus [5]): 7.38%
- Average dose per organ (Rattus norvegicus [6]): 11.7%
- Average dose per organ (Rattus norvegicus [7]): 15.4%
- Average dose per organ (Rattus norvegicus [8]): 0.17%
- Average dose per organ (Rattus norvegicus [9]): 1.67%
- Average dose per organ (Rattus norvegicus [10]): 1.33%
- Distribution coefficient (Rattus norvegicus [11]): 522
- Distribution coefficient (Rattus norvegicus [12]): 1390
- Average dose per organ (Rattus norvegicus [13]): 0.2%
- fraction unbound [14]: 0.0607
- Average dose per organ (Rattus norvegicus [15]): 28.2%
- Average dose per organ (Rattus norvegicus [16]): 14.1%
- Average dose per organ (Rattus norvegicus [17]): 6.44%
- Average dose per organ (Rattus norvegicus [18]): 3.16%
- Ratio (Rattus norvegicus [19]): 6.43%
SMILES: CN(C)CCCNCc1cc(I)cc(C(C)(C)C)c1O

- Average dose per organ (Rattus norvegicus [20]): 1.74%
- Average dose per organ (Rattus norvegicus [21]): 5.3%
- Ratio (Rattus norvegicus [4]): 1.91%
- Average dose per organ (Rattus norvegicus [22]): 2.51%
- Average dose per organ (Rattus norvegicus [23]): 12.4%
- Average dose per organ (Rattus norvegicus [24]): 0.97%
- Average dose per organ (Rattus norvegicus [25]): 13.8%
- Average dose per organ (Rattus norvegicus [26]): 0.22%
- Average dose per organ (Rattus norvegicus [27]): 0.16%
- Average dose per organ (Rattus norvegicus [28]): 0.94%
- Average dose per organ (Rattus norvegicus [29]): 2.33%
- Distribution coefficient (Rattus norvegicus [11]): 260
- Distribution coefficient (Rattus norvegicus [12]): 468
- fraction unbound [14]: 0.0517
- Ratio (Rattus norvegicus [30]): 5.99%
- Average dose per organ (Rattus norvegicus [31]): 16.3%
- Average dose per organ (Rattus norvegicus [32]): 33%
- Average dose per organ (Rattus norvegicus [33]): 13.4%
- Average dose per organ (Rattus norvegicus [34]): 6.17%
SMILES: CN(C)CCCNCc1cc(I)cc(C2CCCCC2)c1O

— ChEMBL document CHEMBL1122426, “Radioiodine-labeled N,N-dimethyl-N'-(2-hydroxy-3-alkyl-5-iodobenzyl)-1,3-propanediamines for brain perfusion imaging” (J Med Chem, 1983)
